Experimental data published in ChEMBL document CHEMBL2401612, “Design, synthesis and characterization of peptidomimetic conjugate of BODIPY targeting HER2 protein extracellular domain” (Eur J Med Chem, 2013).
Active and inactive are the calls of the source. The calls are words filed in the database; no cut-off is given here.

Key:
[1] = Cellular uptake in human SKBR3 cells plasma membrane overexpressing HER2 at 0.4 uM after 24 hrs by membrane tracking-based confocal microscopic analysis; assay type: ADME, cell-based; settings: sk-br-3, 24 h
In short: (§1)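 SKBR-3 cells in chamber wells given 0.4 μM BODIPY conjugate at 37 °C for 24 or 48 h, PBS-washed and fixed in ice-cold methanol at −20 °C for 5 min. Membrane tracker (5 min) or Lyso tracker (30 min) in serum-free medium added at 37 °C. Mounted slides imaged by confocal microscopy at 40X under oil with argon and HeNe lasers to assess co-localization.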

[2] = tested on: SK-BR-3; assay: Cellular uptake in human SKBR3 cells overexpressing HER2 at 1 to 10 uM by fluorescence plate reader analysis; assay type: ADME, cell-based; settings: sk-br-3, 10 µM, TDE = time-dependent effect
In short: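 Fluorescent BODIPY conjugate diluted in McCoy's medium to 1 and 10 μM and added to SKBR-3 cells (10,000/well, grown 24 h) at 37 °C. At 0, 12, 24, 36, 48 and 72 h, medium removed and cells washed twice with PBS. Cell-associated fluorescence read on a plate reader at 490/530 nm excitation/emission.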

[3] = tested on: SK-BR-3; assay: Cellular uptake in human SKBR3 cells overexpressing HER2 at 0.4 uM after 48 hrs by lyso tracking-based confocal microscopic analysis; assay type: ADME, cell-based; settings: sk-br-3, 48 h; in short: as §1
[4] = molecular target: Receptor tyrosine-protein kinase erbB-2 (Homo sapiens) (UniProt P04626); assay: Inhibition of HER2 kinase domain phosphorylation in human BT474 cells at 0.4 uM by Western blot analysis; assay type: cell-based; settings: BT-474, TDE = time-dependent effect
In short: (§2)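 BT-474 cells (RPMI-1640) and SKBR-3 cells (McCoy's), each with 10% FBS and insulin, plated in triplicate flasks and treated after 24 h with 0.4 μM compound or left untreated at 37 °C, 5% CO2. Lysates made with protease and phosphatase inhibitors; 40 μg protein run on 10% SDS-PAGE. Blots probed with p-HER2 antibody (1:3000, 15 h, 4 °C), detected by ECL; total HER2 blotted with an anti-ECD antibody.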

[5] = molecular target: Receptor tyrosine-protein kinase erbB-2 (Homo sapiens) (UniProt P04626); assay: Binding affinity to HER2 extracellular domain in human SKBR3 cells assessed as inhibition of HER3 binding at 0.5 uM after 24 hrs by confocal microscopy-based proximity ligation assay; assay type: cell-based; settings: SK-BR-3
In short: (§3)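 SKBR-3 cells seeded at 5 × 10^4 per chamber well and grown 24 h at 37 °C, then treated 24 h. Cells fixed in ice-cold methanol at −20 °C and blocked in 5% BSA 1 h. Primary antibodies anti-HER2 (rabbit) and anti-HER3 (mouse), each 1:400, applied overnight at 4 °C. Duolink PLA probes, ligation and amplification at 37 °C, then confocal imaging of red heterodimer spots.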

[6] = molecular target: Receptor tyrosine-protein kinase erbB-2 (Homo sapiens) (UniProt P04626); assay: Binding affinity to HER2 extracellular domain in human SKBR3 cells assessed as inhibition of EGFR binding; assay type: cell-based; settings: SK-BR-3
[7] = molecular target: Receptor tyrosine-protein kinase erbB-2 (Homo sapiens) (UniProt P04626); assay: Inhibition of HER2 kinase domain phosphorylation in human SKBR3 cells at 0.4 uM after 18 hrs by Western blot analysis; assay type: cell-based; settings: SK-BR-3; in short: as §2
[8] = molecular target: Receptor tyrosine-protein kinase erbB-2 (Homo sapiens) (UniProt P04626); assay: Inhibition of HER2 kinase domain phosphorylation in human SKBR3 cells at 0.4 uM by Western blot analysis; assay type: cell-based; settings: SK-BR-3, TDE = time-dependent effect; in short: as §2
[9] = molecular target: Receptor tyrosine-protein kinase erbB-2 (Homo sapiens) (UniProt P04626); assay: Inhibition of HER2 kinase domain phosphorylation in human BT474 cells at 0.4 uM after 18 hrs by Western blot analysis; assay type: cell-based; settings: BT-474; in short: as §2
[10] = molecular target: Receptor tyrosine-protein kinase erbB-2 (Homo sapiens) (UniProt P04626); assay: Binding affinity to HER2 extracellular domain in human SKBR3 cells assessed as inhibition of HER3 binding at 0.8 uM after 24 hrs by confocal microscopy-based proximity ligation assay; assay type: cell-based; settings: SK-BR-3; in short: as §3

Receptor tyrosine-protein kinase erbB-2 (Homo sapiens), sequence (P04626 whole entry, the tested form may be a part): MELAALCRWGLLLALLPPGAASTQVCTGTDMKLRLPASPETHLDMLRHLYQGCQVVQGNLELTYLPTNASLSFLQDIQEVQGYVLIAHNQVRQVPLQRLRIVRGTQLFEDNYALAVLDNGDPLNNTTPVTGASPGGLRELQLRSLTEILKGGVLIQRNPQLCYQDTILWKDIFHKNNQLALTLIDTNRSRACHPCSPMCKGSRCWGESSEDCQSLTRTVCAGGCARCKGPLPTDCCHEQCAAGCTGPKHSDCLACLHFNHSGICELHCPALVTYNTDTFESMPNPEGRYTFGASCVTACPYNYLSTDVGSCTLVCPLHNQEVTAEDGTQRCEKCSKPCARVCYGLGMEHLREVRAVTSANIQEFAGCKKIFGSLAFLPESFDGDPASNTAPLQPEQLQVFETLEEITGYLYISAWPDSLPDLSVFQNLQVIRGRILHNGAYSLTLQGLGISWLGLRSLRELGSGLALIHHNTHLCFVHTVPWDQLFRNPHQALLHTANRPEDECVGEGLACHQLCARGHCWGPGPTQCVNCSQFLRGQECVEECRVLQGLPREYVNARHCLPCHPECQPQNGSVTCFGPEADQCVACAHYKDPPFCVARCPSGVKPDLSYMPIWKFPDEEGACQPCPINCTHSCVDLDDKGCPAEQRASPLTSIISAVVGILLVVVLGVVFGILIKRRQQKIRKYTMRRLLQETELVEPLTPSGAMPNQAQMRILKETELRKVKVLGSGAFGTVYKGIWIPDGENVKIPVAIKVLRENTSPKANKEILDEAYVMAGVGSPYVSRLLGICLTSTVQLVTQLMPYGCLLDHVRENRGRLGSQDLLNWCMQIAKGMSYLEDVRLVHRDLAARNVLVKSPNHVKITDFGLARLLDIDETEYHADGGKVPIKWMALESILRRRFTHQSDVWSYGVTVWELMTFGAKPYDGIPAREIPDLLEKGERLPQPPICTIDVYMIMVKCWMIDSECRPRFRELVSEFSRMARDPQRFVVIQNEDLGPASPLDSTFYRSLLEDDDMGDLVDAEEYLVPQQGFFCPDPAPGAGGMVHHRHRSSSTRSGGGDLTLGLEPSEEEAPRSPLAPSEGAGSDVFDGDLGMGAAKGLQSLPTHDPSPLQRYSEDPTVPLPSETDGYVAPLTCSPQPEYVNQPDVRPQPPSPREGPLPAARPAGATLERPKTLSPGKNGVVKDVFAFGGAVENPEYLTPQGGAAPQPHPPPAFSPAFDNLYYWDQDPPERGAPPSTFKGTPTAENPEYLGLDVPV

Structure (SMILES): Cc1cc(C)n2c1C=C1C=CC(CCCCC(=O)N[C@@H](CCCNC(=N)N)C(=O)NC(CC(=O)N[C@@H](Cc3ccccc3)C(=O)O)c3cccc4ccccc34)=[N+]1[B-]2(F)F (stereo not given in full)
- Drug uptake [1]: Active
- Drug uptake [2]: tde
- Drug uptake [3]: Active

Structure (SMILES): N=C(N)NCCC[C@H](N)C(=O)NC(CC(=O)N[C@@H](Cc1ccccc1)C(=O)O)c1cccc2ccccc12 (stereo not given in full)
- inhibition [4]: tde
- inhibition [5]: inactive
- inhibition [6]: Active
- inhibition [7]: Active
- inhibition [8]: tde
- inhibition [9]: Active
- inhibition [10]: Active
